The values that follow come from ChEMBL document CHEMBL1811781, “Arthrinins A-D: novel diterpenoids and further constituents from the sponge derived fungus Arthrinium sp” (Bioorg Med Chem, 2011).

Assay [1] addresses Hepatocyte growth factor receptor (Homo sapiens, UniProt P08581). As to the kind of experiment: Inhibition of wild type MET assessed as 33Pi incorporation after 60 mins by scintillation counting. Put shortly:
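Wild-type MET phosphorylates poly(Ala,Glu,Lys,Tyr) in HEPES-NaOH pH 7.5 (70 mM) with 3 mM MgCl2, 3 mM MnCl2, orthovanadate, 1.2 mM DTT, PEG, 1 µM [γ-33P]-ATP, at 30 °C for 60 min. Stop with 2% H3PO4, wash, scintillation count. IC50 from residual activity at 10 singlicate concentrations.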

The target of the next assay is Focal adhesion kinase 1 (Homo sapiens, UniProt Q05397). Put plainly: Inhibition of recombinant FAK assessed as 33Pi incorporation after 60 mins by scintillation counting. The method in brief:
(§1)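 Tyrosine kinases assayed on poly(Glu,Tyr) in 70 mM HEPES-NaOH pH 7.5, 3 mM MgCl2, 3 mM MnCl2, orthovanadate, 1.2 mM DTT, PEG, 1 µM [γ-33P]-ATP; 30 °C for 60 min, then 2% H3PO4 stop, saline wash, 33Pi scintillation. IC50 derived from residual activity at 10 concentrations in singlicate.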

For another assay, the target named is Aurora kinase B (Homo sapiens, UniProt Q96GD4). As to the kind of experiment: Inhibition of recombinant Aurora-b assessed as 33Pi incorporation after 60 mins by scintillation counting. The method in brief: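 Substrate tetra(LRRWSLG) with recombinant Aurora-B. Buffer is 70 mM HEPES-NaOH pH 7.5, 3 mM MgCl2, 3 mM MnCl2, orthovanadate, 1.2 mM DTT, PEG, with 1 µM [γ-33P]-ATP. After 60 min at 30 °C, 2% H3PO4 stop, NaCl washes, 33Pi counted. IC50 fitted from 10 singlicate concentrations.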

In the next assay the test system is L5178Y. Put plainly: Antiproliferative activity against mouse L5178Y cells after 24 hrs by MTT assay. Type of assay: functional, cell-based. The method in brief:
(§2)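 Microplate MTT proliferation read-out, scored against untreated controls; each experiment run in triplicate.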
Background: Formazan colour is commonly taken as a measure of viable cells.

Assay [2] concerns the target NUAK family SNF1-like kinase 1 (Homo sapiens, UniProt O60285). As to the kind of experiment: (§3) Inhibition of recombinant ARK5 assessed as 33Pi incorporation after 60 mins by scintillation counting. The method in brief: (§4)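 Kinase reaction uses RBER-CHKtide as substrate in HEPES-NaOH pH 7.5 (70 mM) with 3 mM each MgCl2 and MnCl2, orthovanadate, 1.2 mM DTT, PEG and 1 µM [γ-33P]-ATP. Run at 30 °C for 60 min, quenched in 2% H3PO4, saline-washed, scintillation-counted. Residual activity at 10 concentrations (singlicate) gives IC50.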

Assay [3] has as its target Serine/threonine-protein kinase pim-1 (Homo sapiens, UniProt P11309). As to the kind of experiment: Inhibition of recombinant PIM1 assessed as 33Pi incorporation after 60 mins by scintillation counting. The method in brief:
(§5)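 Recombinant kinase with GSK3(14-27) substrate in 70 mM HEPES-NaOH pH 7.5, 3 mM MgCl2, 3 mM MnCl2, Na-orthovanadate, 1.2 mM DTT, PEG, 1 µM [γ-33P]-ATP. Incubated 30 °C, 60 min, stopped with 2% H3PO4, washed with 0.9% NaCl, 33Pi counted. IC50 from residual activity over 10 concentrations in singlicate.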

A further assay has as its system K562. Put plainly: Antiproliferative activity against human K562 cells after 24 hrs by MTT assay. Type of assay: functional, cell-based. Put shortly:
as §2

The target in assay [4] is Vascular endothelial growth factor receptor 2 (Homo sapiens, UniProt P35968). As to the kind of experiment: Inhibition of recombinant VEGF-R2 assessed as 33Pi incorporation after 60 mins by scintillation counting. Put shortly:
as §1

For assay [5], the target named is Serine/threonine-protein kinase Nek6 (Homo sapiens, UniProt Q9HC98). Put plainly: Inhibition of recombinant NEK6 assessed as 33Pi incorporation after 60 mins by scintillation counting. The method in brief:
as §5

The target in assay [6] is Dual specificity mitogen-activated protein kinase kinase 1 (Homo sapiens, UniProt Q02750). As to the kind of experiment: Inhibition of wild type MEK1 assessed as 33Pi incorporation after 60 mins by scintillation counting. Put shortly:
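ERK2-KR is the substrate for wild-type MEK1 in 70 mM HEPES-NaOH pH 7.5 containing 3 mM MgCl2, 3 mM MnCl2, orthovanadate, 1.2 mM DTT, PEG and 1 µM [γ-33P]-ATP. Reaction runs 60 min at 30 °C and is stopped with 2% H3PO4; incorporated 33Pi is counted after washing. IC50 comes from 10 concentrations tested once each.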

Assay [7] deals with Serine/threonine-protein kinase N1 (Homo sapiens, UniProt Q16512). Put plainly: Inhibition of recombinant PRK1 assessed as 33Pi incorporation after 60 mins by scintillation counting. Put shortly: as §4
In assay [8] the target is Insulin-like growth factor 1 receptor (Homo sapiens, UniProt P08069). Put plainly: Inhibition of recombinant IGF1-R assessed as 33Pi incorporation after 60 mins by scintillation counting. Put shortly: as §1
The test system of assay [9] is A2780. Put plainly: Antiproliferative activity against human cisplatin resistant A2780 cells after 24 hrs by MTT assay. Type of assay: functional, cell-based. Put shortly:
as §2

For assay [10], the system named is A2780. Put plainly: Antiproliferative activity against human A2780 cells after 24 hrs by MTT assay. Type of assay: functional, cell-based. The method in brief: as §2
For assay [11], the target named is Serine/threonine-protein kinase Nek2 (Homo sapiens, UniProt P51955). As to the kind of experiment: (§6) Inhibition of recombinant NEK2 assessed as 33Pi incorporation after 60 mins by scintillation counting. The method in brief: (§7)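 NEK2 reaction on RB-CTF substrate. Contains 70 mM HEPES-NaOH pH 7.5, 3 mM MgCl2/MnCl2, orthovanadate, 1.2 mM DTT, PEG and 1 µM [γ-33P]-ATP. Incubation is 30 °C, 60 min, followed by 2% H3PO4 stop, 0.9% NaCl washes and 33Pi scintillation counting. IC50 from 10 concentrations in singlicate.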

Assay [12] has as its target ALK tyrosine kinase receptor (Homo sapiens, UniProt Q9UM73). As to the kind of experiment: Inhibition of recombinant ALK assessed as 33Pi incorporation after 60 mins by scintillation counting. Put shortly: as §1
The target in assay [13] is RAC-alpha serine/threonine-protein kinase (Homo sapiens, UniProt P31749). Put plainly: Inhibition of recombinant AKT1 assessed as 33Pi incorporation after 60 mins by scintillation counting. Put shortly: as §5
The target of assay [14] is Proto-oncogene tyrosine-protein kinase Src (Homo sapiens, UniProt P12931). As to the kind of experiment: Inhibition of recombinant SRC assessed as 33Pi incorporation after 60 mins by scintillation counting. The method in brief: as §1
The target of assay [15] is Serine/threonine-protein kinase PLK1 (Homo sapiens, UniProt P53350). As to the kind of experiment: Inhibition of recombinant PLK1 assessed as 33Pi incorporation after 60 mins by scintillation counting. Put shortly: as §4
Assay [16] has as its target Tyrosine-protein kinase receptor UFO (Homo sapiens, UniProt P30530). As to the kind of experiment: (§8) Inhibition of recombinant AXL assessed as 33Pi incorporation after 60 mins by scintillation counting. Put shortly:
as §1

The target in assay [17] is NUAK family SNF1-like kinase 1 (Homo sapiens) (UniProt O60285). The assay is described as §3. The method in brief: as §4
The target of assay [18] is Serine/threonine-protein kinase Nek2 (Homo sapiens) (UniProt P51955). Described as §6. Put shortly:
as §7

Assay [19] deals with Tyrosine-protein kinase receptor UFO (Homo sapiens) (UniProt P30530). The assay is described as §8. The method in brief: as §1
The subject of a further assay is HUVEC. Put plainly: Inhibition of VEGF-A induced HUVEC cell sprouting after 24 hrs by angiogenesis assay. Type of assay: functional, cell-based. The settings on record: Homo sapiens. Put shortly: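 HUVEC spheroids (500 cells, formed overnight in hanging drops) embedded in collagen gel. Compound plus VEGF-A (25 ng/mL final) added after 30 min; 37 °C for 24 h, then paraformaldehyde fixation. Mean cumulative sprout length of 10 random spheroids per point; seven concentrations, 10 µM to 10 nM, in singlicate for IC50.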

Where [20] appears, read: Mus musculus, L5178Y, 24 h, read-out: IC50.
Where [21] appears, read: Homo sapiens, K562, 24 h, read-out: IC50.
The mark [22] stands for this setting: Homo sapiens, A2780, 24 h, read-out: IC50.

Activity calls are given as the source filed them. The calls are words filed in the database; no cut-off is given here.

Dual specificity mitogen-activated protein kinase kinase 1, sequence (Q02750 whole entry): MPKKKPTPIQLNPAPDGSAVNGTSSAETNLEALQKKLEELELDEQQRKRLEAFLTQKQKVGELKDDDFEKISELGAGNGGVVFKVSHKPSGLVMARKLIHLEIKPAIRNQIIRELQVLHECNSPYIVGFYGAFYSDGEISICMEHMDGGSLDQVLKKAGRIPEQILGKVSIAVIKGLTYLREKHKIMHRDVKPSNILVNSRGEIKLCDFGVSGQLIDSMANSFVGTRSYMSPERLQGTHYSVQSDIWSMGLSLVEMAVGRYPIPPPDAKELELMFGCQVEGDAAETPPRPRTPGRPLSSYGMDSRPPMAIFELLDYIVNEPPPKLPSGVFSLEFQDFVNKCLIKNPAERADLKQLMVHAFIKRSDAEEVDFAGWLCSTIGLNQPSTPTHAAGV
Hepatocyte growth factor receptor, sequence (P08581 whole entry): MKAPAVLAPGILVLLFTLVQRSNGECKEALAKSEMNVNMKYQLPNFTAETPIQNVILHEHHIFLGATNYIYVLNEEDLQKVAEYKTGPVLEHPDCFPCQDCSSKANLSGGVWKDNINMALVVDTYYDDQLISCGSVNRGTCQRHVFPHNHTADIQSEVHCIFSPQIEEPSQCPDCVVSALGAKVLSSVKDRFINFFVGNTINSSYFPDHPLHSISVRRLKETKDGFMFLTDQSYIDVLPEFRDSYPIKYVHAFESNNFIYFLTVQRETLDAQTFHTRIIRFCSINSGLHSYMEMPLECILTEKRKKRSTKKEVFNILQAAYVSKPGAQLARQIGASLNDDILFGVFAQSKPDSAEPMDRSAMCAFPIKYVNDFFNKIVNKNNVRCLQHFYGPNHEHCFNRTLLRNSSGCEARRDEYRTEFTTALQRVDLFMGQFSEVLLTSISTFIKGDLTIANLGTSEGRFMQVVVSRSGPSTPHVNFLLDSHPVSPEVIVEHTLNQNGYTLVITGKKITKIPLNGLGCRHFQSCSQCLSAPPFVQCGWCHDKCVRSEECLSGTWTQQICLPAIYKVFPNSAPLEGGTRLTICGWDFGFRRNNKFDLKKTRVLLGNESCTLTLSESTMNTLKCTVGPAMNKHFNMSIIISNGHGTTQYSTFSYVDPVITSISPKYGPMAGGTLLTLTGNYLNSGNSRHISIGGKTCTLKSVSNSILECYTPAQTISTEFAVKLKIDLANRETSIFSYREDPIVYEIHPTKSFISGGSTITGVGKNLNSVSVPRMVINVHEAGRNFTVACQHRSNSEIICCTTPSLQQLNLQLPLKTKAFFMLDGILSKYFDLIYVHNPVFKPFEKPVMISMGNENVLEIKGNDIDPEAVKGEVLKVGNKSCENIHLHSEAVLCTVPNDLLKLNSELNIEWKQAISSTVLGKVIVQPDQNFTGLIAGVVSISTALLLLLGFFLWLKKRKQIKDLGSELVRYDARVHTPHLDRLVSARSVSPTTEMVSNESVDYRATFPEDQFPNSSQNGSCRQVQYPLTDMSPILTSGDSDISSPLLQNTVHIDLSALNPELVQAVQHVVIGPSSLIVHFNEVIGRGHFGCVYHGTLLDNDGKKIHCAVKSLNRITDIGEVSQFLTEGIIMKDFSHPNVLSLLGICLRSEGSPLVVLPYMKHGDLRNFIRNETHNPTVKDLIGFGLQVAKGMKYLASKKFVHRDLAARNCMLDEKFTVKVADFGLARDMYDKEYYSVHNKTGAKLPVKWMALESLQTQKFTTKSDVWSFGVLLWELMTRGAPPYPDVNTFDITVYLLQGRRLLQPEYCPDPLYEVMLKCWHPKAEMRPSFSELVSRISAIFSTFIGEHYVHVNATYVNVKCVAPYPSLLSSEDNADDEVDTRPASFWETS
RAC-alpha serine/threonine-protein kinase, sequence (P31749 whole entry): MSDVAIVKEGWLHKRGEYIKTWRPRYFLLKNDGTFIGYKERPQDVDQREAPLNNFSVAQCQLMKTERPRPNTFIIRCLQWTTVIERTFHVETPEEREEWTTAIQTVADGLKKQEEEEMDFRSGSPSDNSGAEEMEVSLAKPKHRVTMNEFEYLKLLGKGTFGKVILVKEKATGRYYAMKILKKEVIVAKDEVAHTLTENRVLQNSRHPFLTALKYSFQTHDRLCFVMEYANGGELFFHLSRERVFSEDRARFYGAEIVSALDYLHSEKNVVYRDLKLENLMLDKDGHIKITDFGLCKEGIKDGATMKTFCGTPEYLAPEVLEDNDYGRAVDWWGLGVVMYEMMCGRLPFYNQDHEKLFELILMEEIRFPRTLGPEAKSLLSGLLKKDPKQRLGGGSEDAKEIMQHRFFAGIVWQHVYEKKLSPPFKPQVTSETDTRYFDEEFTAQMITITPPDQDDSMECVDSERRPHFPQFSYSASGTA
Proto-oncogene tyrosine-protein kinase Src, sequence (P12931 2-536 limits assumed): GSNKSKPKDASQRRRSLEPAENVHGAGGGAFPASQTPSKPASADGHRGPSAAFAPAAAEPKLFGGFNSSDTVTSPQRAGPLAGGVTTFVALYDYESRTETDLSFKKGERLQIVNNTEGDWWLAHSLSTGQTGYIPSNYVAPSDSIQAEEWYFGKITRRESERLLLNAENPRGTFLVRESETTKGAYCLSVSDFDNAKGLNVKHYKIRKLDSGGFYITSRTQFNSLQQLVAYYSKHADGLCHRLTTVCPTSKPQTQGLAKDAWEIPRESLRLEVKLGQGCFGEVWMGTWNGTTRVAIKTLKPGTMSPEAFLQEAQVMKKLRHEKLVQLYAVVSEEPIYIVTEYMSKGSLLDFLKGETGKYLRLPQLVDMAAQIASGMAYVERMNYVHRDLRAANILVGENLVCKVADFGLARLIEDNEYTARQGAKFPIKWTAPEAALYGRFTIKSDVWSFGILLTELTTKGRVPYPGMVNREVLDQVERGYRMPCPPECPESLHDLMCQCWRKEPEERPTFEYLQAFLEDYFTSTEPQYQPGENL
Insulin-like growth factor 1 receptor, sequence (P08069 31-736 limits assumed): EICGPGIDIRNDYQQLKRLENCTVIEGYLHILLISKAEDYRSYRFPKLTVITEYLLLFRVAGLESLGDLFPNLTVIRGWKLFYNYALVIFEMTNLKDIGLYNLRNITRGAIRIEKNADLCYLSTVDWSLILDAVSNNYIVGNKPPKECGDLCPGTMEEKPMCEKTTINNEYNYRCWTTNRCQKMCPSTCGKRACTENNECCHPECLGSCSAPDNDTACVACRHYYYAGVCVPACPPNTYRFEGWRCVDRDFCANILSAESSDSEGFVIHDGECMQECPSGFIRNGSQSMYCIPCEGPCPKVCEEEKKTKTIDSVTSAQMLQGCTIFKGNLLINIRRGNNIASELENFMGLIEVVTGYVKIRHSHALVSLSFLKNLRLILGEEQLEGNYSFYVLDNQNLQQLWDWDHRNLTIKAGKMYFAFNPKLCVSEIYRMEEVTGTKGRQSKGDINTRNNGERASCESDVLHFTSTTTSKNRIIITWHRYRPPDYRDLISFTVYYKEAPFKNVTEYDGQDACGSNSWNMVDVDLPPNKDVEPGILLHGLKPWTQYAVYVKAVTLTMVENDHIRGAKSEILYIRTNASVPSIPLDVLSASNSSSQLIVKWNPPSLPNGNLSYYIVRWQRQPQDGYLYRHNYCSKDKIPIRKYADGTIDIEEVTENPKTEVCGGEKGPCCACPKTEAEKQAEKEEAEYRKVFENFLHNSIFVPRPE
Insulin-like growth factor 1 receptor, sequence (P08069 741-1367 limits assumed): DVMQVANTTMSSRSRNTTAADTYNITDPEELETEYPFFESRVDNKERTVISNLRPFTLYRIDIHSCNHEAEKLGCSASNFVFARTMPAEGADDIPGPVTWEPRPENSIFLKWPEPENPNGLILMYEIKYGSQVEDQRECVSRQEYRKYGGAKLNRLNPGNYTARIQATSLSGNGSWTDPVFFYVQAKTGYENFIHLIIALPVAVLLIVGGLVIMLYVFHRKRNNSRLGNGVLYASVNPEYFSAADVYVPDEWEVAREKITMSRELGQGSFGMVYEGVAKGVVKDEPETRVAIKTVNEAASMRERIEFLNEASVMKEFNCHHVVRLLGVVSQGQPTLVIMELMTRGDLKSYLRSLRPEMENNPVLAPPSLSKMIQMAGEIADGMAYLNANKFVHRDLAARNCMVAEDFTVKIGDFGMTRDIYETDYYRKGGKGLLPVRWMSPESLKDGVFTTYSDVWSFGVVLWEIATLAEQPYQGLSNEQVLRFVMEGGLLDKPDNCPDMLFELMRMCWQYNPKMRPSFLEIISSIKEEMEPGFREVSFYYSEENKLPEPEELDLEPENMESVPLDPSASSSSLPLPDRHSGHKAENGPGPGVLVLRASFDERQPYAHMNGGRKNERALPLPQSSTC
Aurora kinase B, sequence (Q96GD4 whole entry): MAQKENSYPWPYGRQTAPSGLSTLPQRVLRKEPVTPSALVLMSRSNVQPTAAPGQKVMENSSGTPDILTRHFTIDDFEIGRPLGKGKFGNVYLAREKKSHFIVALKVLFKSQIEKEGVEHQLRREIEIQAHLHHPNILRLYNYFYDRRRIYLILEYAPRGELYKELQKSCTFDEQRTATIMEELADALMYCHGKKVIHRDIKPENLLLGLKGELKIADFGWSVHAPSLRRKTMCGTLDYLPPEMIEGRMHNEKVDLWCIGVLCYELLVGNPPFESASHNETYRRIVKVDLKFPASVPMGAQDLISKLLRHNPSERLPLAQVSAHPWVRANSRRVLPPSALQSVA
Serine/threonine-protein kinase Nek6, sequence (Q9HC98 whole entry): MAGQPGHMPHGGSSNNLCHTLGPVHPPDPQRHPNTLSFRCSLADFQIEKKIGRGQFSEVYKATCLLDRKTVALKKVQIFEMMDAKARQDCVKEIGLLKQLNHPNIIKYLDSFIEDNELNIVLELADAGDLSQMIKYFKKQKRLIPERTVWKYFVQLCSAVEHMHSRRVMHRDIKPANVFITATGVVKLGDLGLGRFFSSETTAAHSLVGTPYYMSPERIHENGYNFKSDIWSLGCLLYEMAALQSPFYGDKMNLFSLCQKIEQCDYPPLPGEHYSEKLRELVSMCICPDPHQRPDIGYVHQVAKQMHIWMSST

In the case of `Cc1cc(O)cc2oc3cc(O)cc(O)c3c(=O)c12` [NORLICHEXANTHONE], the IC50 (commonly the concentration that gives 50% inhibition) in [1] is over 100 µM; on Focal adhesion kinase 1, over 100 µM; on Aurora kinase B, 3 µM; in the assay with L5178Y (setting [20]), 1.16 µM; in assay [2], 33 µM; in [3], 0.3 µM. The IC50 was 254 µM in the assay on K562 (setting [21]); 11.7 µM in assay [4]; over 100 µM in assay [5]; over 100 µM in assay [6]; 54.9 µM in assay [7]; 33.3 µM in assay [8]. For the same molecule, the IC50 is 74 µM in the assay on A2780 [9] (setting [22]); 68.2 µM in the assay on A2780 [10] (setting [22]); over 100 µM in assay [11]; 41.3 µM in [12]; over 100 µM in assay [13]; 35 µM in assay [14]. For the same molecule, the 50% inhibitory concentration (IC50) is 75.7 µM in [15] and over 100 µM in assay [16].
As to `C=C[C@]1(C)C=C2[C@@H](O)[C@@H]3OC(=O)[C@@]4(C)CC[C@H]5C[C@]5([C@@H]34)[C@@]2(O)C(=O)C1` [MYROCIN D], the inhibition entry (in [1]; on Focal adhesion kinase 1; at Aurora kinase B; in assay [17]; in [3]; in assay [4]) was “inactive” throughout. Moreover, the inhibition entry in assay [5], in assay [6], in assay [7], in assay [8], in [18] and in assay [12] was “inactive” in each case. The inhibition result in [13], in assay [14], in assay [15] and in assay [19] was “inactive” throughout. Also, the IC50 stood at 2.05 µM in the assay with L5178Y (setting [20]); 50.3 µM in the assay on K562 (setting [21]); 66 µM in the assay with A2780 [9] (setting [22]); 41.3 µM with A2780 [10] (setting [22]); 2.6 µM with HUVEC.
As to `Cc1cc(O)c2c(c1)[C@H](O)[C@H]1OC(=O)[C@]3(C)CC[C@@H]4C[C@@]24[C@H]13` [ARTHRININ C], the IC50 entry with L5178Y (l5178y), with K562 (k562), with A2780 [9] (a2780) and in the assay on A2780 [10] (a2780) was “Not Active” throughout.
In the case of `C=Cc1c(C)cc(O)c2c1[C@H](O)[C@H]1OC(=O)[C@]3(C)CC[C@@H]4C[C@@]24[C@H]13` [ARTHRININ A], the IC50 result with L5178Y (l5178y), in the assay on K562 (k562), in the assay on A2780 [9] (a2780) and in the assay on A2780 [10] (a2780) was “Not Active” throughout.
On to `C/C=C1\NC(=O)[C@H](Cc2ccccc2)NC(=O)[C@@H](C(C)C)NC(=O)[C@@H]([C@H](C)CC)NC(=O)[C@H](NC(=O)[C@H](NC(=O)[C@H](CCCN)NC(=O)[C@H]2CCCN2C(=O)[C@H](NC(=O)[C@@H](NC(=O)[C@@H](NC(=O)[C@H](NC(=O)CCCC(C)C)C(C)C)[C@@H](C)O)C(C)C)C(C)C)[C@H](C)CC)[C@H](C)OC(=O)[C@H](C(C)C)NC1=O` [KAHALALIDE F], for which the IC50 in the assay with L5178Y (setting [20]) is 4.3 µM.
Turning to `CCN(CC)CCNC(=O)c1c(C)[nH]c(/C=C2\C(=O)Nc3ccc(F)cc32)c1C` [SUNITINIB], the IC50 with HUVEC was 0.12 µM.
Take `C=Cc1c(C)cc2c(c1O)[C@]13C[C@H]1CC[C@@]1(C)C(=O)O[C@H]([C@H]2O)[C@@H]31` [ARTHRININ B]: the IC50 result with L5178Y (l5178y), in the assay with K562 (k562), with A2780 [9] (a2780) and in the assay with A2780 [10] (a2780) was “Not Active” throughout.
As for `C=C[C@@]1(C)C=C2C(=O)C(O)=C3[C@](C)(C(=O)O)CC[C@@H]4C[C@]34[C@]2(O)C(=O)C1` [MYROCIN A], the inhibition entry (in [1]; on Focal adhesion kinase 1; on Aurora kinase B; in assay [17]; in [3]; in assay [4]) was “inactive” in each case. The inhibition result in [5], in assay [6], in assay [7], in [8], in assay [18] and in assay [12] was “inactive” in each case. In addition, the inhibition result in assay [13], in assay [14], in assay [15] and in assay [19] was “inactive” each time. Also, the IC50 in the assay with L5178Y (setting [20]) amounted to 2.74 µM; in the assay on K562 (setting [21]), 42 µM; in the assay on A2780 [9] (setting [22]), 155 µM; in the assay on A2780 [10] (setting [22]), 28.2 µM; with HUVEC, 3.7 µM.
For the molecule `C=Cc1c(C)cc(O)c2c1[C@H](O)[C@@H](O)[C@H]1[C@]23C[C@H]3CC[C@@]1(C)C(=O)OC` [ARTHRININ D], the IC50 entry in the assay on L5178Y (l5178y), with K562 (k562), in the assay with A2780 [9] (a2780) and in the assay with A2780 [10] (a2780) was “Not Active” throughout.
